Experiments:
Homo sapiens [1] = test: Ratio of Cmax in human CSF to Cmax in human plasma with normal renal function assessed as CMMG level at 2000 mg, po every 6 hrs measured after fifth dose by LC/MS; type: ADME, organism-based
In short: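 For each normal-renal-function subject, the metabolite CSF Cmax was divided by the serum Cmax from samples taken 0–8 h after the fifth dose. Both were measured by LC/MS with isotope-labelled internal standards, and the ratio is given as mean ± SD.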

Homo sapiens [2] = test: Drug level in human CSF with normal renal function assessed as CMMG level at 2000 mg, po every 6 hrs measured after fifth dose by LC/MS; type: ADME, organism-based; details: in vivo, read-out: Drug uptake
In short: (§1)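 Six volunteers with normal renal function fasted from 8 h before to 2 h after the fifth dose. Intrathecal-catheter CSF and venous blood were sampled at 0–8 h and stored at −70°C. Noncompartmental Cmax, tmax and AUCτ (0–6 h) were derived; Cavg = AUCτ/τ.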

Homo sapiens [3] = test: Tmax in human CSF with chronic kidney disease assessed as CMMG level at 1500 mg, po every 12 hrs measured after fifth dose by LC/MS; type: ADME, organism-based, Cerebrospinal fluid; details: in vivo
In short: (§2)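 Three CKD adults (CrCl ~15–30 ml/min) fasted around the final dose. Lumbar intrathecal catheter CSF and EDTA venous blood were taken predose and at 0.5–8 h plus 12 h, then stored at −70°C. Metabolites in serum/CSF were measured by SPE with isotope-labelled internal standards, reversed-phase HPLC and positive-ion MRM MS.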

Homo sapiens [4] = test: AUC (0 to 6 hrs) in human CSF with normal renal function assessed as CMMG level at 2000 mg, po every 6 hrs measured after fifth dose by LC/MS; type: ADME, organism-based; set-up: time < 6 hr, dose 2000 mg, route oral; details: in vivo; in short: as §1
Homo sapiens [5] = test: Cmax in human CSF with chronic kidney disease assessed as CMMG level at 1500 mg, po every 12 hrs measured after fifth dose by LC/MS; type: ADME, organism-based, Cerebrospinal fluid; set-up: dose 1500 mg, route oral; details: in vivo; in short: as §2
Homo sapiens [6] = test: Tmax in human systemic circulation with normal renal function assessed as CMMG level at 2000 mg, po every 6 hrs measured after fifth dose by LC/MS; type: ADME, organism-based; details: in vivo; in short: as §1
Homo sapiens [7] = test: Tmax in human systemic circulation with chronic kidney disease assessed as CMMG level at 1500 mg, po every 12 hrs measured after fifth dose by LC/MS; type: ADME, organism-based; details: in vivo; in short: as §2
Homo sapiens [8] = test: AUC (0 to 12 hrs) in human systemic circulation with chronic kidney disease assessed as CMMG level at 1500 mg, po every 12 hrs measured after fifth dose by LC/MS; type: ADME, organism-based; set-up: dose 1500 mg, time < 12 hr, route oral; details: in vivo; in short: as §2
Homo sapiens [9] = test: AUC (0 to 12 hrs) in human CSF with chronic kidney disease assessed as CMMG level at 1500 mg, po every 12 hrs measured after fifth dose by LC/MS; type: ADME, organism-based; set-up: time < 12 hr, dose 1500 mg, route oral; details: in vivo; in short: as §2
Homo sapiens [10] = test: Cmax in human CSF with normal renal function assessed as CMMG level at 2000 mg, po every 6 hrs measured after fifth dose by LC/MS; type: ADME, organism-based, Cerebrospinal fluid; set-up: dose 2000 mg, route oral; details: in vivo; in short: as §1
Homo sapiens [11] = test: Drug level in human CSF with chronic kidney disease assessed as CMMG level at 1500 mg, po every 12 hrs measured after fifth dose by LC/MS; type: ADME, organism-based; details: in vivo, read-out: Drug uptake; in short: as §2
Homo sapiens [12] = test: Cmax in human systemic circulation with normal renal function assessed as CMMG level at 2000 mg, po every 6 hrs measured after fifth dose by LC/MS; type: ADME, organism-based; set-up: dose 2000 mg, route oral; details: in vivo; in short: as §1
Homo sapiens [13] = test: Drug level in human plasma with normal renal function assessed as CMMG level at 2000 mg, po every 6 hrs measured after fifth dose by LC/MS; type: ADME, organism-based; details: in vivo, read-out: Drug uptake; in short: as §1
Homo sapiens [14] = test: Ratio of Cmax in human CSF to Cmax in human plasma with chronic kidney disease assessed as CMMG level at 1500 mg, po every 12 hrs measured after fifth dose by LC/MS; type: ADME, organism-based
Homo sapiens [15] = test: Drug level in human plasma with chronic kidney disease assessed as CMMG level at 1500 mg, po every 12 hrs measured after fifth dose by LC/MS; type: ADME, organism-based; details: in vivo, read-out: Drug uptake; in short: as §2
Homo sapiens [16] = test: Cmax in human systemic circulation with chronic kidney disease assessed as CMMG level at 1500 mg, po every 12 hrs measured after fifth dose by LC/MS; type: ADME, organism-based; set-up: dose 1500 mg, route oral; details: in vivo; in short: as §2
Homo sapiens [17] = test: Tmax in human CSF with normal renal function assessed as CMMG level at 2000 mg, po every 6 hrs measured after fifth dose by LC/MS; type: ADME, organism-based, Cerebrospinal fluid; details: in vivo; in short: as §1
Homo sapiens [18] = test: AUC (0 to 6 hrs) in human systemic circulation with normal renal function assessed as CMMG level at 2000 mg, po every 6 hrs measured after fifth dose by LC/MS; type: ADME, organism-based, Plasma; set-up: dose 2000 mg, time < 6 hr, route oral; details: in vivo; in short: as §1

Ratio (Homo sapiens [1]): 0.025 | concentration (Homo sapiens [2]): 70 nM | Tmax (Homo sapiens [3]): 6.7 h | AUC (Homo sapiens [4]): 0.42 µM·h | Cmax (Homo sapiens [5]): 370 nM | Tmax (Homo sapiens [6]): 3.3 h | Tmax (Homo sapiens [7]): 4.3 h | AUC (Homo sapiens [8]): 148 µM·h | AUC (Homo sapiens [9]): 3.8 µM·h | Cmax (Homo sapiens [10]): 95 nM | concentration (Homo sapiens [11]): 310 nM | Cmax (Homo sapiens [12]): 4100 nM | concentration (Homo sapiens [13]): 2900 nM | Ratio (Homo sapiens [14]): 0.025 | concentration (Homo sapiens [15]): 12000 nM | Cmax (Homo sapiens [16]): 15000 nM | Tmax (Homo sapiens [17]): 1.8 h | AUC (Homo sapiens [18]): 17 µM·h
Compound: Nc1nc2c(ncn2COCC(=O)O)c(=O)[nH]1
